Experimental data reported in ChEMBL document CHEMBL4049439, “Synthesis and Characterization of Tetrahydropyran-Based Bacterial Topoisomerase Inhibitors with Antibacterial Activity against Gram-Negative Bacteria” (J Med Chem, 2017).
Converted amounts (≈) assume the structure as drawn.

Experiments:
[1] = Inhibition of wild-type Acinetobacter baumannii DNA gyrase supercoiling activity using relaxed pBR322 DNA as substrate by ethidium bromide based agarose gel electrophoresis
Acinetobacter baumannii = assay: Antibacterial activity against fluoroquinolone-resistant Acinetobacter baumannii T6474 by CLSI broth microdilution method; type: functional
[2] = Volume of distribution at steady state in Wistar rat at 1 mg/kg, iv by LC-MS/MS analysis; type: ADME, organism-based; details: in vivo, read-out: Vdss
Outline: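 Rats received a single intravenous dose of 10 or 1 mg/kg depending on the compound. Clearance, unbound clearance, Vdss, terminal half-life and dose-normalized AUC were derived from plasma exposure, with unbound fraction (fu) reported for this species.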

Escherichia coli [3] = assay: Ratio of MIC for wild-type Escherichia coli MG1655 to MIC for Escherichia coli MG1655 harboring rfac deletion mutant; type: functional, K-12 substr. MG1655
Outline: (§1)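 Fold change in MIC for each MG1655 derivative (ΔacrAB, ΔrfaC, ΔtolC) relative to the MIC measured on wild-type E. coli MG1655, with both MICs in μg/mL.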

[4] = Inhibition of wild-type Acinetobacter baumannii DNA topoisomerase-4 mediated supercoiled pBR322 DNA relaxation by ethidium bromide based agarose gel electrophoresis
Escherichia coli [5] = assay: Antibacterial activity against Escherichia coli MG1655 harboring tolC deletion mutant by CLSI broth microdilution method; type: functional; details: K-12 substr. MG1655
Outline: (§2)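 MIC (μg/mL) measured against engineered derivatives of E. coli MG1655. ΔrfaC has truncated LPS (raised permeability). ΔtolC lacks the outer-membrane TolC efflux component. ΔacrAB lacks the AcrAB efflux system of the cytoplasmic membrane.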

[6] = Lipophilicity, log D of the compound at pH 7.4; type: physicochemical; details: buffer
Escherichia coli [7] = assay: Antibacterial activity against Escherichia coli MG1655 harboring AcrAB deletion mutant by CLSI broth microdilution method; type: functional; details: K-12 substr. MG1655; outline: as §2
[8] = Inhibition of wild-type Pseudomonas aeruginosa DNA gyrase supercoiling activity using relaxed pBR322 DNA as substrate by ethidium bromide based agarose gel electrophoresis
Escherichia coli [9] = assay: Antibacterial activity against wild-type Escherichia coli MG1655 by CLSI broth microdilution method; type: functional; details: K-12 substr. MG1655
Outline: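 MIC (μg/mL) determined on wild-type E. coli MG1655, the parent of isogenic strains with truncated LPS or deleted TolC or AcrAB efflux.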

Escherichia coli [10] = assay: Antibacterial activity against Escherichia coli MG1655 harboring rfac deletion mutant by CLSI broth microdilution method; type: functional; details: K-12 substr. MG1655; outline: as §2
[11] = Clearance in Wistar rat at 1 mg/kg, iv by LC-MS/MS analysis; type: ADME, organism-based; details: in vivo
Outline: (§3)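 Rats dosed iv at 10 mg/kg or 1 mg/kg. Dose-normalized AUC (μg·h/(mL·dose)) and its unbound counterpart derived via fraction unbound. Clearance, unbound clearance, Vdss and half-life also derived.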

[12] = Fraction unbound in Wistar rat plasma at 1 mg/kg, iv by rapid equilibrium dialysis; type: ADME, organism-based; outline: as §3
Escherichia coli [13] = assay: Ratio of MIC for wild-type Escherichia coli MG1655 to MIC for Escherichia coli MG1655 harboring tolC deletion mutant; type: functional, K-12 substr. MG1655; outline: as §1
[14] = Terminal half-life in Wistar rat at 1 mg/kg, iv by LC-MS/MS analysis; type: ADME, organism-based; details: in vivo, read-out: beta t1/2 (converted); outline: as §3
Rattus norvegicus [15] = assay: Dose normalized AUC in Wistar rat at 1 mg/kg, iv by LC-MS/MS analysis; type: ADME, organism-based; details: in vivo
Rattus norvegicus [16] = assay: Dose normalized unbound AUC in Wistar rat at 1 mg/kg, iv by LC-MS/MS analysis; type: ADME, organism-based; details: in vivo; outline: as §3
Rattus norvegicus [17] = assay: Unbound clearance in Wistar rat at 1 mg/kg, iv by LC-MS/MS analysis; type: ADME, organism-based; details: in vivo; outline: as §3
Escherichia coli [18] = assay: Ratio of MIC for wild-type Escherichia coli MG1655 to MIC for Escherichia coli MG1655 harboring AcrAB deletion mutant; type: functional, K-12 substr. MG1655; outline: as §1
[19] = Inhibition of wild-type Pseudomonas aeruginosa DNA topoisomerase-4 mediated supercoiled pBR322 DNA relaxation by ethidium bromide based agarose gel electrophoresis
[20] = biological target: Voltage-gated inwardly rectifying potassium channel KCNH2 (Homo sapiens, UniProt Q12809); assay: (§4) Inhibition of human ERG assessed as reduction of K+ current
hERG (KCNH2) [21] = biological target: T1, hERG (KCNH2) (Homo sapiens, UniProt Q12809); assay: as §4; details: human
[22] = Cardiotoxicity against human induced pluripotent stem cell-derived cardiomyocytes assessed as free drug concentration causing inhibition of spontaneous rhythm after 5 to 60 mins by Fluo-4 dye based fluorescence assay; type: toxicity; details: cardiac muscle cell
Outline: (§5)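 Spontaneous beating rhythm of human iPSC-derived cardiomyocytes monitored. Reported value is the lowest active concentration, free or total. Free/total conversion corrected for 20% serum in the test solution.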

[23] = Cardiotoxicity against human induced pluripotent stem cell-derived cardiomyocytes assessed as total drug concentration causing effect on spontaneous rhythm after 5 to 60 mins by Fluo-4 dye based fluorescence assay; type: toxicity; details: cardiac muscle cell; outline: as §5
Cavia porcellus [24] = assay: (§6) Cardiotoxicity in Dunkin-Hartley guinea pig assessed as free plasma concentration causing effect on PR interval administered as iv at 3 mg/kg for first 20 mins of infusion followed by 10 mg/kg for second 20 mins of infusion followed by 30 mg/kg for third 20 mins of infusion by LC-MS/MS analysis; type: toxicity, organism-based; details: in vivo
Outline: (§7)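 Anesthetized guinea pigs received 3, 10 and 30 mg/kg iv over three consecutive 20 min periods. MAP, HR and ECG intervals (PR, QRS, RR, QT) recorded continuously. Blood drawn at the end of each period for drug levels. Value is the lowest plasma concentration differing from vehicle-treated animals. Free level uses unbound fraction from rapid equilibrium dialysis of guinea pig plasma.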

[25] = Fraction unbound in Dunkin-Hartley guinea pig plasma administered as iv at 3 mg/kg for first 20 mins of infusion followed by 10 mg/kg for second 20 mins of infusion followed by 30 mg/kg for third 20 mins of infusion by rapid equilibrium dialysis; type: ADME, organism-based, Cavia porcellus
Escherichia coli [26] = assay: Antibacterial activity against wild-type Escherichia coli ATCC 25922 by CLSI broth microdilution method; type: functional
Cavia porcellus [27] = assay: Cardiotoxicity in Dunkin-Hartley guinea pig assessed as free plasma concentration causing effect on heart rate administered as iv at 3 mg/kg for first 20 mins of infusion followed by 10 mg/kg for second 20 mins of infusion followed by 30 mg/kg for third 20 mins of infusion by LC-MS/MS analysis; type: toxicity, organism-based; details: in vivo; outline: as §7
Staphylococcus aureus = assay: Antibacterial activity against Staphylococcus aureus ATCC 29213 by CLSI broth microdilution method; type: functional
[28] = Inhibition of wild-type Escherichia coli DNA topoisomerase-4 mediated supercoiled pBR322 DNA relaxation by ethidium bromide based agarose gel electrophoresis
Cavia porcellus [29] = assay: Cardiotoxicity in Dunkin-Hartley guinea pig assessed as free plasma concentration causing effect on QT interval administered as iv at 3 mg/kg for first 20 mins of infusion followed by 10 mg/kg for second 20 mins of infusion followed by 30 mg/kg for third 20 mins of infusion by LC-MS/MS analysis; type: toxicity, organism-based; details: in vivo; outline: as §7
hERG (KCNH2) [30] = biological target: T1, hERG (KCNH2); assay: Inhibition of human ERG assessed as reduction of K+ current at 30 uM
Outline: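 hERG K+ channel current reduction measured at 30 μM compound concentration.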

Cavia porcellus [31] = assay: as §6, with “mean arterial pressure” for “PR interval”; type: toxicity, organism-based; details: in vivo; outline: as §7
Cavia porcellus [32] = assay: Cardiotoxicity in Dunkin-Hartley guinea pig assessed as free plasma concentration causing effect on QRS interval administered as iv at 3 mg/kg for first 20 mins of infusion followed by 10 mg/kg for second 20 mins of infusion followed by 30 mg/kg for third 20 mins of infusion by LC-MS/MS analysis; type: toxicity, organism-based; details: in vivo; outline: as §7
[33] = Inhibition of wild-type Escherichia coli DNA gyrase supercoiling activity using relaxed pBR322 DNA as substrate by ethidium bromide based agarose gel electrophoresis
Pseudomonas aeruginosa = assay: Antibacterial activity against Pseudomonas aeruginosa ATCC 27853 by CLSI broth microdilution method; type: functional

T1 sequence (Q12809 whole entry): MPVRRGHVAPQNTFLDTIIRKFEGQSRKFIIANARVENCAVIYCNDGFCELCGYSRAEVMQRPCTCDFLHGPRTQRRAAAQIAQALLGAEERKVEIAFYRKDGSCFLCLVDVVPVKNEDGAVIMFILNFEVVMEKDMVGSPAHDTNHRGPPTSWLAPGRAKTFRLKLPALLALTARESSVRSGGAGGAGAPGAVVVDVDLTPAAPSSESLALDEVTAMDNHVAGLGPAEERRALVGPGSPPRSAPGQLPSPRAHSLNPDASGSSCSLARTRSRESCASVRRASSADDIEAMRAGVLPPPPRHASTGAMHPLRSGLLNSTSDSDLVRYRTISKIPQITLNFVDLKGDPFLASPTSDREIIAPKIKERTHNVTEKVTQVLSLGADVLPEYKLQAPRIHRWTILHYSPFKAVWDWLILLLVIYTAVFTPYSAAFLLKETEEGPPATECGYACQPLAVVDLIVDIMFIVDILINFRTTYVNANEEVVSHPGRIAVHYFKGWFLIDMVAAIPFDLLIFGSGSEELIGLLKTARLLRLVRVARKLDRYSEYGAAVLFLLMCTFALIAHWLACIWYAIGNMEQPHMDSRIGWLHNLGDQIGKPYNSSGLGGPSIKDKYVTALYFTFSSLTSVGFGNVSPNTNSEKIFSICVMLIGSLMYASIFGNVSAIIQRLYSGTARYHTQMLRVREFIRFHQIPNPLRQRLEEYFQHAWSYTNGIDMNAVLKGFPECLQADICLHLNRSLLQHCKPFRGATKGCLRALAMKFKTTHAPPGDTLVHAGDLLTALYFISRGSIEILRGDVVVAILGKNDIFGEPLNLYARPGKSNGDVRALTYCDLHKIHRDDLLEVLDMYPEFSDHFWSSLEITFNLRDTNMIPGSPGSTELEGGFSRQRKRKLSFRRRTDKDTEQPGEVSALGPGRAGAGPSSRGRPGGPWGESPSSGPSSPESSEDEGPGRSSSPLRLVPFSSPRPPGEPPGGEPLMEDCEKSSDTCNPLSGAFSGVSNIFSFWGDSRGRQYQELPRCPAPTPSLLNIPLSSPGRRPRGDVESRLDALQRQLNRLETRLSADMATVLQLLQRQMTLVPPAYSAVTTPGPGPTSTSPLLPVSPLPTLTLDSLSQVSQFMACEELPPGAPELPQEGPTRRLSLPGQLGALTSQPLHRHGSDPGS
Sequence of Voltage-gated inwardly rectifying potassium channel KCNH2 (Q12809 whole entry): as above

SMILES	IC50 [1] [nM]	MIC (Acinetobacter baumannii) [µg/mL]	Vd [2] [L/kg]	IC50 [4] [nM]	logD [6]	IC50 [8] [nM]	clearance [11] [mL/min/kg]	fraction unbound [12]	half-life [14] [h]	AUC/dose (Rattus norvegicus [15]) [ng·h/mL]	fAUC/dose (Rattus norvegicus [16]) [µg·h/mL]	CL free (Rattus norvegicus [17]) [mL/min/kg]	IC50 [19] [nM]	further results
COc1ccc2ncc(F)c(C[C@H](O)[C@@H]3CC[C@@H](NCc4ccc5c(n4)NC(=O)CO5)CO3)c2n1	125	0.125 (≈ 0.259 µM)	2.5	125	2	125	37	0.086	1.3	457	39	430	125	Ratio (Escherichia coli [3]): 16; MIC (Escherichia coli [5]): 0.004 µg/mL (≈ 0.00827 µM); MIC (Escherichia coli [7]): 0.004 µg/mL (≈ 0.00827 µM); MIC (Escherichia coli [9]): 0.5 µg/mL (≈ 1.03 µM); MIC (Escherichia coli [10]): 0.031 µg/mL (≈ 0.0641 µM); Ratio (Escherichia coli [13]): 100; Ratio (Escherichia coli [18]): 100
COc1ccc2ccc(=O)n(C[C@H](O)[C@@H]3CC[C@@H](NCc4ccc5c(n4)NC(=O)CO5)CO3)c2n1	125	≤ 0.03	2.5	125	2	125	44	0.167	1	378	63	263	30	IC50 [20]: 15000 nM; IC20 (hERG (KCNH2) [21]): 3700 nM; Drug uptake(free) [22]: 0.86 µM; Drug uptake [23]: 1.4 µM; Cp(f) (Cavia porcellus [24]): > 21 µM; fraction unbound at 20 min [25]: 0.43; MIC (Escherichia coli [26]): 0.5 µg/mL (≈ 1.04 µM); Cp(f) (Cavia porcellus [27]): 6 µM; MIC (Staphylococcus aureus): ≤ 0.03 µg/mL; IC50 [28]: 30 nM; Cp(f) (Cavia porcellus [29]): 1.5 µM; inhibition at 30 µM (hERG (KCNH2) [30]): 71%; Cp(f) (Cavia porcellus [31]): 21 µM; Cp(f) (Cavia porcellus [32]): 21 µM; IC50 [33]: 125 nM; MIC (Pseudomonas aeruginosa): 8 µg/mL (≈ 16.6 µM)
